From ChEMBL document CHEMBL1156205, “Synthesis and antibacterial activity of new 9-O-arylpropenyloxime ketolides” (2010)
Values after ≈ are worked out from the molar mass of the structure shown.

Columns and labels:
Type in all cases: functional
Streptococcus pneumoniae [1] = experiment: Antibacterial activity against Streptococcus pneumoniae ATCC 49619 by agar dilution method; settings: ATCC49619
How it was run: (§1)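 MIC determined by agar dilution on Mueller–Hinton agar against reference strains.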

Streptococcus pyogenes [2] = experiment: Antibacterial activity against Streptococcus pyogenes ATCC 8668 by agar dilution method
How it was run: (§2)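 MIC measured by agar dilution on Mueller–Hinton agar. Strains were a reference culture and clinically isolated strains. The pneumococcal isolates were penicillin-susceptible clinical isolates.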

Streptococcus pyogenes [3] = experiment: Antibacterial activity against Streptococcus pyogenes isolate 2 by agar dilution method; how it was run: as §2
Staphylococcus aureus [4] = experiment: Antibacterial activity against methicillin-resistant Staphylococcus aureus 2 by agar dilution method
How it was run: (§3)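 MIC determined by agar dilution on Mueller–Hinton agar against clinical strains of methicillin-resistant S. aureus.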

Staphylococcus aureus [5] = experiment: Antibacterial activity against methicillin-resistant Staphylococcus aureus 1 by agar dilution method; how it was run: as §3
Streptococcus pyogenes [6] = experiment: Antibacterial activity against Streptococcus pyogenes isolate 1 by agar dilution method; how it was run: as §2
Streptococcus pneumoniae [7] = experiment: Antibacterial activity against penicillin intermediate-resistant Streptococcus pneumoniae isolate I1 by agar dilution method
How it was run: (§4)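 MIC determined by agar dilution on Mueller–Hinton agar against clinically isolated penicillin-intermediate-resistant S. pneumoniae.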

Staphylococcus aureus [8] = experiment: Antibacterial activity against methicillin-susceptible Staphylococcus aureus isolate 2 by agar dilution method
How it was run: (§5)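 MIC determined by agar dilution on Mueller–Hinton agar against clinically isolated methicillin-susceptible S. aureus.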

Staphylococcus aureus [9] = experiment: Antibacterial activity against methicillin-susceptible Staphylococcus aureus ATCC 29213 by agar dilution method; how it was run: as §1
Streptococcus pyogenes [10] = experiment: Antibacterial activity against Streptococcus pyogenes isolate 3 by agar dilution method; how it was run: as §2
Staphylococcus aureus [11] = experiment: Antibacterial activity against methicillin-susceptible Staphylococcus aureus isolate 1 by agar dilution method; how it was run: as §5
Streptococcus pneumoniae [12] = experiment: Antibacterial activity against penicillin intermediate-resistant Streptococcus pneumoniae isolate I2 by agar dilution method; how it was run: as §4
Streptococcus pneumoniae [13] = experiment: Antibacterial activity against penicillin intermediate-resistant Streptococcus pneumoniae isolate I3 by agar dilution method; how it was run: as §4
Streptococcus pneumoniae [14] = experiment: Antibacterial activity against penicillin-susceptible Streptococcus pneumoniae isolate S1 by agar dilution method; how it was run: as §2
Staphylococcus aureus [15] = experiment: Antibacterial activity against methicillin-susceptible Staphylococcus aureus isolate 3 by agar dilution method; how it was run: as §5
Streptococcus pneumoniae [16] = experiment: Antibacterial activity against penicillin-susceptible Streptococcus pneumoniae isolate S2 by agar dilution method; how it was run: as §2
Staphylococcus aureus [17] = experiment: Antibacterial activity against methicillin-resistant Staphylococcus aureus 3 by agar dilution method; how it was run: as §3

Compound | MIC (Streptococcus pneumoniae [1]) | MIC (Streptococcus pyogenes [2]) | MIC (Streptococcus pyogenes [3]) | MIC (Staphylococcus aureus [4]) | MIC (Staphylococcus aureus [5]) | MIC (Streptococcus pyogenes [6]) | MIC (Streptococcus pneumoniae [7]) | MIC (Staphylococcus aureus [8]) | MIC (Staphylococcus aureus [9]) | MIC (Streptococcus pyogenes [10]) | MIC (Staphylococcus aureus [11]) | MIC (Streptococcus pneumoniae [12]) | MIC (Streptococcus pneumoniae [13]) | MIC (Streptococcus pneumoniae [14]) | MIC (Staphylococcus aureus [15]) | MIC (Streptococcus pneumoniae [16]) | MIC (Staphylococcus aureus [17]) | MIC50 (Streptococcus pneumoniae [7]) | MIC50 (Streptococcus pneumoniae [12]) | MIC50 (Streptococcus pneumoniae [13])
CC[C@H]1OC(=O)[C@H](C)C(=O)[C@H](C)[C@@H](O[C@@H]2O[C@H](C)C[C@H](N(C)C)[C@H]2O)[C@](C)(OC)C[C@@H](C)/C(=N\OC/C=C/c2cccs2)[C@H](C)[C@@H](O)[C@]1(C)O | 0.06 µg/mL (≈ 0.0828 µM) | 0.06 µg/mL (≈ 0.0828 µM) | 0.06 µg/mL (≈ 0.0828 µM) | 128 µg/mL (≈ 177 µM) | 128 µg/mL (≈ 177 µM) | 0.06 µg/mL (≈ 0.0828 µM) | 32 µg/mL (≈ 44.1 µM) | 0.25 µg/mL (≈ 0.345 µM) | 0.5 µg/mL (≈ 0.69 µM) | 0.06 µg/mL (≈ 0.0828 µM) | 0.5 µg/mL (≈ 0.69 µM) | 0.125 µg/mL (≈ 0.172 µM) | 0.125 µg/mL (≈ 0.172 µM) | 0.06 µg/mL (≈ 0.0828 µM) | 0.25 µg/mL (≈ 0.345 µM) | 0.06 µg/mL (≈ 0.0828 µM) | 0.25 µg/mL (≈ 0.345 µM) | – | – | –
CC[C@H]1OC(=O)[C@H](C)C(=O)[C@H](C)[C@@H](O[C@@H]2O[C@H](C)C[C@H](N(C)C)[C@H]2O)[C@](C)(OC)C[C@@H](C)/C(=N\OC/C=C/c2cnc3ccccc3c2)[C@H](C)[C@@H](O)[C@]1(C)O | 0.06 µg/mL (≈ 0.0779 µM) | 0.06 µg/mL (≈ 0.0779 µM) | 0.06 µg/mL (≈ 0.0779 µM) | 128 µg/mL (≈ 166 µM) | 128 µg/mL (≈ 166 µM) | 0.06 µg/mL (≈ 0.0779 µM) | 64 µg/mL (≈ 83.1 µM) | 0.25 µg/mL (≈ 0.325 µM) | 0.25 µg/mL (≈ 0.325 µM) | 0.06 µg/mL (≈ 0.0779 µM) | 0.25 µg/mL (≈ 0.325 µM) | 0.06 µg/mL (≈ 0.0779 µM) | 4 µg/mL (≈ 5.19 µM) | 0.06 µg/mL (≈ 0.0779 µM) | 0.25 µg/mL (≈ 0.325 µM) | 0.06 µg/mL (≈ 0.0779 µM) | 0.25 µg/mL (≈ 0.325 µM) | – | – | –
CC[C@H]1OC(=O)[C@H](C)C(=O)[C@H](C)[C@@H](O[C@@H]2O[C@H](C)C[C@H](N(C)C)[C@H]2O)[C@](C)(OC)C[C@@H](C)/C(=N\OC/C=C/c2ccc3[nH]ccc3c2)[C@H](C)[C@@H](O)[C@]1(C)O | 0.25 µg/mL (≈ 0.33 µM) | 0.25 µg/mL (≈ 0.33 µM) | 0.25 µg/mL (≈ 0.33 µM) | 128 µg/mL (≈ 169 µM) | 128 µg/mL (≈ 169 µM) | 0.06 µg/mL (≈ 0.0792 µM) | 32 µg/mL (≈ 42.2 µM) | 1 µg/mL (≈ 1.32 µM) | 1 µg/mL (≈ 1.32 µM) | 0.25 µg/mL (≈ 0.33 µM) | 1 µg/mL (≈ 1.32 µM) | 0.25 µg/mL (≈ 0.33 µM) | 0.25 µg/mL (≈ 0.33 µM) | 0.06 µg/mL (≈ 0.0792 µM) | 1 µg/mL (≈ 1.32 µM) | 0.06 µg/mL (≈ 0.0792 µM) | 1 µg/mL (≈ 1.32 µM) | – | – | –
CC[C@H]1OC(=O)[C@H](C)C(=O)[C@H](C)[C@@H](O[C@@H]2O[C@H](C)C[C@H](N(C)C)[C@H]2O)[C@](C)(OC)C[C@@H](C)/C(=N\OC/C=C/c2ccc3c(c2)CCC3=O)[C@H](C)[C@@H](O)[C@]1(C)O | 0.25 µg/mL (≈ 0.323 µM) | 0.25 µg/mL (≈ 0.323 µM) | 0.25 µg/mL (≈ 0.323 µM) | 128 µg/mL (≈ 166 µM) | 128 µg/mL (≈ 166 µM) | 0.06 µg/mL (≈ 0.0776 µM) | 64 µg/mL (≈ 82.8 µM) | 1 µg/mL (≈ 1.29 µM) | 1 µg/mL (≈ 1.29 µM) | 0.25 µg/mL (≈ 0.323 µM) | 1 µg/mL (≈ 1.29 µM) | 0.25 µg/mL (≈ 0.323 µM) | 8 µg/mL (≈ 10.3 µM) | 0.06 µg/mL (≈ 0.0776 µM) | 1 µg/mL (≈ 1.29 µM) | 0.06 µg/mL (≈ 0.0776 µM) | 1 µg/mL (≈ 1.29 µM) | – | – | –
CC[C@H]1OC(=O)[C@H](C)C(=O)[C@H](C)[C@@H](O[C@@H]2O[C@H](C)C[C@H](N(C)C)[C@H]2O)[C@](C)(OC)C[C@@H](C)/C(=N\OC/C=C/c2cccc(C3OCCO3)c2)[C@H](C)[C@@H](O)[C@]1(C)O | 0.25 µg/mL (≈ 0.316 µM) | 0.25 µg/mL (≈ 0.316 µM) | 0.25 µg/mL (≈ 0.316 µM) | 128 µg/mL (≈ 162 µM) | 128 µg/mL (≈ 162 µM) | 0.06 µg/mL (≈ 0.0759 µM) | 64 µg/mL (≈ 80.9 µM) | 1 µg/mL (≈ 1.26 µM) | 0.5 µg/mL (≈ 0.632 µM) | 0.25 µg/mL (≈ 0.316 µM) | 1 µg/mL (≈ 1.26 µM) | 0.25 µg/mL (≈ 0.316 µM) | 0.25 µg/mL (≈ 0.316 µM) | 0.06 µg/mL (≈ 0.0759 µM) | 0.5 µg/mL (≈ 0.632 µM) | 0.06 µg/mL (≈ 0.0759 µM) | 1 µg/mL (≈ 1.26 µM) | – | – | –
CC[C@H]1OC(=O)[C@H](C)C(=O)[C@H](C)[C@@H](O[C@@H]2O[C@H](C)C[C@H](N(C)C)[C@H]2O)[C@](C)(OC)C[C@@H](C)/C(=N\OC/C=C/c2ccc3c(c2)OCO3)[C@H](C)[C@@H](O)[C@]1(C)O | 0.25 µg/mL (≈ 0.328 µM) | 0.25 µg/mL (≈ 0.328 µM) | 0.25 µg/mL (≈ 0.328 µM) | 128 µg/mL (≈ 168 µM) | 128 µg/mL (≈ 168 µM) | 0.06 µg/mL (≈ 0.0786 µM) | 64 µg/mL (≈ 83.9 µM) | 0.5 µg/mL (≈ 0.655 µM) | 1 µg/mL (≈ 1.31 µM) | 0.25 µg/mL (≈ 0.328 µM) | 1 µg/mL (≈ 1.31 µM) | 0.25 µg/mL (≈ 0.328 µM) | 0.25 µg/mL (≈ 0.328 µM) | 0.06 µg/mL (≈ 0.0786 µM) | 0.5 µg/mL (≈ 0.655 µM) | 0.06 µg/mL (≈ 0.0786 µM) | 1 µg/mL (≈ 1.31 µM) | – | – | –
CC[C@H]1OC(=O)[C@H](C)[C@@H](O[C@H]2C[C@@](C)(OC)[C@@H](O)[C@H](C)O2)[C@H](C)[C@@H](O[C@@H]2O[C@H](C)C[C@H](N(C)C)[C@H]2O)[C@](C)(O)C[C@@H](C)C(=O)[C@H](C)[C@@H](O)[C@]1(C)O [ERYTHROMYCIN] | – | – | – | – | – | – | – | – | – | – | – | – | – | – | – | – | – | > 128 µM | > 128 µM | > 128 µM
